According to article PMC12401638 (Drug Testing and Analysis, 2025):
Like-named read-outs stand apart in the source and are kept apart here.

What was measured:
[1] = test system: both cannabinoid receptors; conditions: cited from earlier work
CB2 [2] = target: T1, CB2 (Homo sapiens, UniProt P34972); experiment: cell-based; format: cell-based
CB2 [3] = target: T1, CB2; conditions: [35S]GTPγS, cAMP and βarr2 recruitment assay; cited from earlier work
CB1 = CB1 (Homo sapiens, UniProt P21554); experiment: cell-based; format: cell-based
neuropathic pain = conditions: mouse model for neuropathic pain; cited from earlier work
[4] = Metabolite identification by human liver microsome incubation and LC-QTOF-MS; format: in vitro ADME; conditions: HLM incubation 37°C, 2 h
Method in brief: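 Pooled human liver microsomes (50 donors, 20 mg/mL stock) with NADPH (10 mM stock) in 100 mM phosphate buffer, pH 7.4, 10 mM MgCl2. Controls: buffer only, and buffer plus NADPH without microsomes. Microsomal samples run in duplicate. Incubated 2 h at 37°C, quenched with acetonitrile, centrifuged, supernatant partly dried and filtered. Analysed by LC-QTOF-MS with an ammonium formate (10 mM, pH 3) / MeOH:ACN gradient.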

Chain of CB1 (P21554 whole entry): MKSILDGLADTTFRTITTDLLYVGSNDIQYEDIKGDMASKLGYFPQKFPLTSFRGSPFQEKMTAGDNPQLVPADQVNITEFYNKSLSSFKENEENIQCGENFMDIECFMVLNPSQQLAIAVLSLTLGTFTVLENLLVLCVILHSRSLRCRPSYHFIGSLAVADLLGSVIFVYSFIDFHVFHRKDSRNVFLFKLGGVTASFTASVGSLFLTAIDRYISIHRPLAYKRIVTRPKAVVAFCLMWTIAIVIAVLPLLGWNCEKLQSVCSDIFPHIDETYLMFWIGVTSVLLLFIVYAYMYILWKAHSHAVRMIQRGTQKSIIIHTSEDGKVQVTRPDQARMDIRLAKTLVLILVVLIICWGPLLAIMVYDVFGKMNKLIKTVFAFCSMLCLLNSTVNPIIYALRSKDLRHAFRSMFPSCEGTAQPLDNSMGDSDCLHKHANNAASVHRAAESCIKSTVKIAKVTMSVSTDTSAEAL
Chain of CB1 (P32121 whole entry partner): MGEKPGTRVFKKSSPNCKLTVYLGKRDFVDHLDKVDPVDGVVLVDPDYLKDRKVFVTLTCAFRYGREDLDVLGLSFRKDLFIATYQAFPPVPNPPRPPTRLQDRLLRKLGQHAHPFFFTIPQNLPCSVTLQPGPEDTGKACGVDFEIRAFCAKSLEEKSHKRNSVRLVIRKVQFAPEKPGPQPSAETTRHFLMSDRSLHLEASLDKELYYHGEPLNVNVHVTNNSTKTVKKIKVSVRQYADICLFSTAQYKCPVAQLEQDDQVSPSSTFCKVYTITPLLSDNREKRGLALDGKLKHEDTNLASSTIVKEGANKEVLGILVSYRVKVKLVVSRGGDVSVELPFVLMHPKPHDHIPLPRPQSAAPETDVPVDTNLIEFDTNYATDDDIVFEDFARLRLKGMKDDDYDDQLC
T1 sequence (P34972 whole entry): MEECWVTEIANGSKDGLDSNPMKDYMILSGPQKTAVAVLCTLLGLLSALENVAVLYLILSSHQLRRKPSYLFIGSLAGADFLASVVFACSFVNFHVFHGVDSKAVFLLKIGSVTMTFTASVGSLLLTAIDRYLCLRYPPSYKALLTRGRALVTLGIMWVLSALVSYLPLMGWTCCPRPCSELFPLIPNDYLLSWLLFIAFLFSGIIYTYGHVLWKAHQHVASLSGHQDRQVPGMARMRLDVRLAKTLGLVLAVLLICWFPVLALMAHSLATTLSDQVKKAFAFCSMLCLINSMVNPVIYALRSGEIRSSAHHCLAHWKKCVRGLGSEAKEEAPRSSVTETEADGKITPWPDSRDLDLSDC
T1 sequence (P32121 whole entry partner): as the sequence (P32121 whole entry partner) above

## Cc1c(Br)cn(Cc2ccc(F)cc2)c(=O)c1C(=O)NC1CCCCCC1 [B2, 5‐bromo‐N‐cycloheptyl‐1‐(4‐fluorobenzyl)‐4‐methyl‐2‐oxo‐1,2‐dihydropyridine‐3‐carboxamide]
[1]
  activity and affinity at both cannabinoid receptors: nanomolar activity and affinity

## Cc1c(Br)cn(Cc2ccc(F)cc2)c(=O)c1NC(=O)C1CCCCCC1 [C2, N‐(5‐bromo‐1‐(4‐fluorobenzyl)‐4‐methyl‐2‐oxo‐1,2‐dihydropyridin‐3‐yl)cycloheptanecarboxamide]
CB2 [2]
  CB2 receptor activation potential compared with CH-FUBBMPDORA: almost identical and equally weak
CB2 [3]
  activation potential at CB2: (very) limited activation potential
CB1
  CB1 activity compared with CH-FUBBMPDORA: more active than CH‐FUBBMPDORA
Neuropathic pain
  antinociceptive activity: displayed antinociceptive activity

## Cc1c(Br)cn(Cc2ccc(F)cc2)c(=O)c1NC(=O)C1CCCCC1 [CH‐FUBBMPDORA, N‐[5‐bromo‐1‐(4‐fluorobenzyl)‐4‐methyl‐2‐oxo‐1,2‐dihydropyridin‐3‐yl)cyclohexanecarboxamide]
[4]
  number of metabolites identified: Four
[4]; with NADPH
  Area (LC-QTOF-MS peak area): 5.68e + 05
CB2 [2]
  EC50: 4270 nM
CB1
  EC50: 3780 nM

## CCCCCn1cc(C(=O)c2cccc3ccccc23)c2ccccc21 [JWH‐018]
CB2 [2]
  E max (%) (95% CI), CB2, relative to CP55,940 (100%): 63.2 (55.8–70.9) %
CB2 [2]; read-out: EC 50 (nM) (95% CI), CB2
  EC50: 4.36 nM
CB1
  E max (%) (95% CI), CB1, relative to CP55,940 (100%): 378 (348–409) %
CB1; read-out: EC 50 (nM) (95% CI), CB1
  EC50: 14.3 nM
